Measured values reported in ChEMBL document CHEMBL4041471, “neo-Clerodane Diterpenoids and Other Constituents of Salvia filipes” (J Nat Prod, 2016).
The source made the active and inactive calls.

Tests used:
Assay type in all cases: functional, cell-based
K562 = assay: Cytotoxicity against human K562 cells at 20 to 25 uM measured after 48 hrs by SRB assay
Method in brief: (§1)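 SRB screen in human cancer lines (U-251 glioblastoma, PC-3 prostate, K562 leukemia, HCT-15 colorectal, MCF-7 breast, SKLU-1 lung). 5000−7500 cells per well were preincubated 24 h at 37 °C, 5% CO2, then exposed to compound (20.0 or 25.0 μM) for 48 h. Cells were fixed and stained with sulforhodamine B, and absorbance was read at 515 nm.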

U-251 = assay: Cytotoxicity against human U251 cells at 20 to 25 uM measured after 48 hrs by SRB assay; method in brief: as §1
PC-3 = assay: Cytotoxicity against human PC3 cells at 20 to 25 uM measured after 48 hrs by SRB assay; method in brief: as §1
MCF7 = assay: Cytotoxicity against human MCF7 cells at 20 to 25 uM measured after 48 hrs by SRB assay; method in brief: as §1
SK-LU-1 = assay: Cytotoxicity against human SKLU1 cells at 20 to 25 uM measured after 48 hrs by SRB assay; method in brief: as §1
HCT-15 = assay: Cytotoxicity against human HCT15 cells at 20 to 25 uM measured after 48 hrs by SRB assay; method in brief: as §1

Measured: Activity

C[C@@H]1[C@@H](C)O[C@@H]2O[C@@H](c3ccoc3)C[C@@]21c1cccc2c1COC2=O
inactive: K562 | U-251 | PC-3 | MCF7 | SK-LU-1 | HCT-15

C[C@@H]1[C@H]2C[C@@]34COC(=O)[C@H]3CC=C[C@H]4[C@@]13C[C@H](C1=CC(=O)OC1O)O[C@H]3O2 (stereo not given in full)
inactive: K562 | U-251 | PC-3 | MCF7 | SK-LU-1 | HCT-15

C[C@@H]1[C@H]2C[C@@]34COC(=O)[C@@H]3CC=C[C@H]4[C@@]13C[C@H](c1ccoc1)O[C@H]3O2
inactive: K562 | U-251 | PC-3 | MCF7 | SK-LU-1 | HCT-15

C[C@@H]1[C@H]2C[C@@]34COC(=O)[C@@H]3CC=C[C@H]4[C@@]13C[C@H](C1=CC(O)OC1=O)O[C@H]3O2 (stereo not given in full)
inactive: K562 | U-251 | PC-3 | MCF7 | SK-LU-1 | HCT-15

C[C@@H]1[C@H]2C[C@@]34COC(=O)[C@@H]3CC=C[C@H]4[C@@]13C[C@H](C1=CC(=O)OC1O)O[C@H]3O2 (stereo not given in full)
inactive: K562 | U-251 | PC-3 | MCF7 | SK-LU-1 | HCT-15

COc1ccc(-c2cc(=O)c3c(O)c(OC)c(OC)cc3o2)cc1O
inactive: K562 | U-251 | PC-3 | MCF7 | SK-LU-1 | HCT-15

COC1C=C([C@H]2C[C@]34[C@@H](O2)O[C@H](C[C@@]25COC(=O)[C@@H]2CC=C[C@H]53)[C@H]4C)C(=O)O1 (mixture of isomers)
inactive: K562 | U-251 | PC-3 | MCF7 | SK-LU-1 | HCT-15

C[C@@H]1[C@H]2C[C@@]34COC(=O)[C@H]3CC=C[C@H]4[C@@]13C[C@H](c1ccoc1)O[C@H]3O2
inactive: K562 | U-251 | PC-3 | MCF7 | SK-LU-1 | HCT-15

C[C@@H]1[C@H]2C[C@@]34COC(=O)[C@H]3CC=C[C@H]4[C@@]13C[C@H](C1=CC(O)OC1=O)O[C@H]3O2 (stereo not given in full)
inactive: K562 | U-251 | PC-3 | MCF7 | SK-LU-1 | HCT-15

C[C@@]12C[C@@]3(c4ccoc4)O[C@@]14CCC=C1C(=O)OC[C@]14CC[C@]2(C)O3
inactive: K562 | U-251 | PC-3 | MCF7 | SK-LU-1 | HCT-15
